Screening data from PubChem BioAssay.
In the library only some 2.3% were active in any assay of this set; here they are far more common.
ABCG2 block: human ABCG2 inhibition, ABCB1 as counter-screen | IgMXP3 cells, JC-1 efflux, flow cytometry | inhibition, % at 6.6 µM | Q9UNQ0 | actives 0.1% (n = 190,000);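 active = inhibition above 80%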;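 note: 0% = DMSO and 100% = nicardipine control wells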
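Incubation: cells with compound and JC-1, 10 min at 25 °C, rotating, no wash / Test system: IgMXP3 (ABCG2) plus far-red-tagged CCRF-Adr (ABCB1) cells / Compound dosing: one concentration, 6.6 µM final / Also added: JC-1 fluorescent substrate / Evaluation: efflux inhibition in percent versus controls / Detection: flow cytometry, 530 nm JC-1 signal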
Arbovirus anti: antivirals against arbovirus infection; arbovirus infection cell-based antiviral screen; inhibition, % at 10 µM; actives 0.37% (n = 200,000); in the data active = inhibition above about 30%
RAM inhibit: inhibitors of the yeast RAM network. inhibition, % at 50 µM. AID 868. actives 1.8% (n = 190,000). S. cerevisiae dse1pr::URA3 reporter, 5-FOA growth OD615, 2 d; analog-sensitive cbk1-as2 kinase mutant strain;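 active = inhibition above a set limit, 3 SD over mean compound inhibition, cut at about 8.4% in these data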;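 note: 0% = DMSO-only wells with no growth and 100% = 10 µM 1-NA-PP1 full growth; inhibition rescues growth on 5-FOA so higher OD means more RAM inhibition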
ABCB1 inh: inhibitors of human ABCB1 transporter, ABCG2 counter-screen; P08183; CCRF-Adr cells, JC-1 efflux, flow cytometry; inhibition, % at 6.6 µM; actives 0.067% (n = 190,000); in the data active = inhibition above about 40%;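 note: 0% = vehicle and 100% = reference inhibitor; higher value means more JC-1 retained so stronger ABCB1 efflux block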
RAM efflux-def: restores 5-FOA growth of efflux-deficient yeast; shares compounds with RAM inhibit; S. cerevisiae efflux-deficient reporter strain, 5-FOA growth OD615, 2 days; max inhibition, %; 1,200 tested, under 10 active; call rule not given here;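 note: plate controls were vehicle for no effect and reference inhibitor for full effect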
Numbers without * were called inactive.

What do the screens show for `Cc1oc2c(CN3CCOCC3)c(O)ccc2c(=O)c1-c1ccc(Br)cc1`?
ABCG2 block: 1; Arbovirus anti: -1; RAM inhibit: 1; ABCB1 inh: 0

What do the screens show for `CCCCCCOc1ccc(NC(=O)CC2C(=O)N(CC)C(=S)N2Cc2ccco2)cc1` (stereo not drawn)?
ABCG2 block: 1; Arbovirus anti: -30; RAM inhibit: 17*; ABCB1 inh: 1; RAM efflux-def: 3

Results for Nc1cc(=O)[nH]c(SCC(=O)N2N=C(c3ccc(Cl)cc3)CC2c2ccco2)n1 (stereo not drawn) ?
ABCG2 block: -1; Arbovirus anti: 3; RAM inhibit: 1; ABCB1 inh: 0

How did CC(C)CCC(C)N=Cc1c(O)n(Cc2ccccc2)c(=O)c2ccccc12 (stereo not drawn) do in these assays?
ABCG2 block: 32; Arbovirus anti: 13; RAM inhibit: 17*; ABCB1 inh: 4; RAM efflux-def: 6

Results for CCn1ncc(Br)c1C(=O)Nc1ccccc1OC ?
ABCG2 block: 33; Arbovirus anti: -2; RAM inhibit: 0; ABCB1 inh: 1

How did CC(=O)Nc1ccc(S(=O)(=O)Nc2nc3ccccc3nc2Nc2ccc(S(N)(=O)=O)cc2)cc1 do in these assays?
ABCG2 block: -18; Arbovirus anti: -7; RAM inhibit: 8; ABCB1 inh: -2

Results for COc1ccc(C(=O)O)cc1S(=O)(=O)Nc1cccc(C(F)(F)F)c1 ?
ABCG2 block: 8; Arbovirus anti: 8; RAM inhibit: 2; ABCB1 inh: 1

Results for O=C(COC(=O)c1cccc(S(=O)(=O)NCc2ccccc2)c1)c1ccc2c(c1)OCCO2 ?
ABCG2 block: 13; Arbovirus anti: 12; RAM inhibit: 7; ABCB1 inh: 0

What do the screens show for `O=C(CSc1nnc(CCCN2C(=O)c3cccc4cccc(c34)C2=O)n1-c1ccccc1)NCCCO`?
ABCG2 block: -5; Arbovirus anti: 5; RAM inhibit: -1; ABCB1 inh: 0

Results for CN1CCN(C(=O)c2ccc3ccccc3c2)CC1 ?
ABCG2 block: 0; Arbovirus anti: 1; RAM inhibit: -1; ABCB1 inh: 0

Results for CCOC(=O)C(=NCCOC)NNc1cc(Cl)ccc1Cl ?
ABCG2 block: 35; Arbovirus anti: -14; RAM inhibit: 0; ABCB1 inh: 1

Results for Cc1cccc(NC(=O)CCC(=O)OCC(=O)c2ccc(Oc3ccc([N+](=O)[O-])cc3)cc2)c1 ?
ABCG2 block: 3; Arbovirus anti: -2; RAM inhibit: 21*; ABCB1 inh: 1; RAM efflux-def: 3

How did CN(C)S(=O)(=O)N1CCN(c2ccc([N+](=O)[O-])c(NC3CC3)c2)CC1 do in these assays?
ABCG2 block: 2; Arbovirus anti: -1; RAM inhibit: 8.6*; ABCB1 inh: 1

How did COc1ccc(CCNC(=O)CCN2C(=O)COc3ccc(C)cc32)cc1OC do in these assays?
ABCG2 block: 62; Arbovirus anti: 3; RAM inhibit: 0; ABCB1 inh: 2

How did N#Cc1nc(-c2ccc(OCc3ccccc3)cc2)oc1NCc1cccnc1 do in these assays?
ABCG2 block: 0; Arbovirus anti: -3; RAM inhibit: 7; ABCB1 inh: 0

How did CCOC(=O)c1c(NS(=O)(=O)c2cccc(OC)c2)sc2c1CCC2 do in these assays?
ABCG2 block: -1; Arbovirus anti: 10; RAM inhibit: 3; ABCB1 inh: -1

How did C=C(C)COc1ccc(-c2[nH]ncc2Oc2ccccc2OCC)c(O)c1 do in these assays?
ABCG2 block: 3; Arbovirus anti: -29; RAM inhibit: 16*; ABCB1 inh: 0; RAM efflux-def: 2

Results for O=C(C(Sc1ccccc1)c1ccccc1)N1CCN(c2ccccc2F)CC1 (stereo not drawn) ?
ABCG2 block: 3; Arbovirus anti: -10; RAM inhibit: 14*; ABCB1 inh: 1; RAM efflux-def: 1

Results for Cc1ccc(C(=O)O/N=C\c2ccc(N3CCCCC3)c([N+](=O)[O-])c2)cc1 ?
ABCG2 block: -1; Arbovirus anti: 11; RAM inhibit: 16*; ABCB1 inh: 0; RAM efflux-def: 3

How did COc1ccc(C(C)=O)cc1CSc1nc2ccccc2c(=O)n1-c1ccccc1 do in these assays?
ABCG2 block: 5; Arbovirus anti: 14; RAM inhibit: 2; ABCB1 inh: 4

Results for COC(=O)C1SCC2C(=O)N(Cc3ccc(F)cc3)CC(=O)N21 (stereo not drawn) ?
ABCG2 block: 1; Arbovirus anti: 1; RAM inhibit: 0; ABCB1 inh: 0

Results for CCOc1ccc(CNC(=O)CCc2cn(Cc3ccccc3)c3ccccc23)cc1 ?
ABCG2 block: 15; Arbovirus anti: -11; RAM inhibit: 13*; ABCB1 inh: 2; RAM efflux-def: 3

Results for CC1=C(C(=O)OCc2ccccc2)C(c2ccc([N+](=O)[O-])cc2)NC(=O)N1CCCCCC(=O)O (stereo not drawn) ?
ABCG2 block: 24; Arbovirus anti: 12; RAM inhibit: 14*; ABCB1 inh: 2; RAM efflux-def: 5

Results for Cc1cc(NC(=O)COC(=O)C(Nc2ccc(C(F)(F)F)cc2Cl)C(C)C)no1 (stereo not drawn) ?
ABCG2 block: 1; Arbovirus anti: -40; RAM inhibit: 13*; ABCB1 inh: 0; RAM efflux-def: 6

What do the screens show for `COc1cc2c(cc1NC(=O)CSc1nccn1C)oc1ccccc12`?
ABCG2 block: 4; Arbovirus anti: 3; RAM inhibit: 0; ABCB1 inh: 1

What do the screens show for `CCOc1ccc(C(=O)NCC(c2cccs2)N(C)C)cc1` (stereo not drawn)?
ABCG2 block: 1; Arbovirus anti: -4; RAM inhibit: 0; ABCB1 inh: -1

What do the screens show for `O=C(Nc1cc(Sc2ccccn2)cc([N+](=O)[O-])c1)c1cccc(Cl)c1`?
ABCG2 block: 54; Arbovirus anti: -15; RAM inhibit: 12*; ABCB1 inh: 7; RAM efflux-def: 1

What do the screens show for `COc1cc(OC)cc(C(=O)N[C@H](C(=O)OCC(=O)Nc2ccc(C)cc2C)C(C)C)c1`?
ABCG2 block: 2; Arbovirus anti: 7; RAM inhibit: 2; ABCB1 inh: 1

Results for COc1ccc(CC(=O)Nc2cccc(S(=O)(=O)N3CCCCCC3)c2)cc1OC ?
ABCG2 block: 0; Arbovirus anti: 10; RAM inhibit: 12*; ABCB1 inh: 3; RAM efflux-def: 3

How did COc1nc2ccc(C)cc2cc1-c1noc(-c2ccccc2)n1 do in these assays?
ABCG2 block: 2; Arbovirus anti: -2; RAM inhibit: 12*; ABCB1 inh: 0; RAM efflux-def: 3

How did COc1ccc(C(=O)/C=C/c2ccc(O)cc2)c(O)c1CC=C(C)C do in these assays?
ABCG2 block: -4; Arbovirus anti: -40; RAM inhibit: 24*; ABCB1 inh: 0; RAM efflux-def: 2

What do the screens show for `COc1cc(C2N=C(c3ccccc3)NO2)cc(Br)c1O` (stereo not drawn)?
ABCG2 block: 5; Arbovirus anti: 35*; RAM inhibit: 2; ABCB1 inh: 1

What do the screens show for `CCN(CC)S(=O)(=O)c1cc(NS(=O)(=O)c2c(Cl)cccc2Cl)ccc1C`?
ABCG2 block: 0; Arbovirus anti: 14; RAM inhibit: 14*; ABCB1 inh: 0; RAM efflux-def: 2
